Source: PMC9279630 (Acta Pharmaceutica Sinica. B, 2021)

Assay type: in vivo
Conditions: mouse
Outline: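 Mice dosed i.p.; horizontal brain sections taken at time points over 24 h, treated by laser-assisted chemical transfer with CHCA as matrix, and imaged by MALDI MSI for the test compound and its metabolite. Relative intensities in brain regions and lateral ventricles cross-checked by LC‒MS/MS. Three biological and technical replicates; mean ± SD from three animals.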

- Tmax (male, ICR, brain, ip, 20 mg/kg): ~15 min
Structure (SMILES): Cc1nc2n(c(=O)c1CCN1CCC(c3noc4cc(F)ccc34)CC1)CCCC2 [RISP, risperidone]
- brain regional distribution after 2 h (after 2 h, i.p. RISP 20 mg/kg): a small amount of parent drug was only observed in the lateral ventricles
- brain regional distribution (after i.p. administration of RISP 20 mg/kg, around peak): mainly observed in the frontal cortex, striatum, and hippocampus regions
